This is an account of results in ChEMBL document CHEMBL2216748 (J Med Chem, 2012).

Molecules are shown by their SMILES. The source made the active and inactive calls. The rule behind the calls is not given here.

The target in assay [1] is T1, Ribosyldihydronicotinamide dehydrogenase [quinone] (Homo sapiens) (UniProt P16083).
T1 sequence (whole entry): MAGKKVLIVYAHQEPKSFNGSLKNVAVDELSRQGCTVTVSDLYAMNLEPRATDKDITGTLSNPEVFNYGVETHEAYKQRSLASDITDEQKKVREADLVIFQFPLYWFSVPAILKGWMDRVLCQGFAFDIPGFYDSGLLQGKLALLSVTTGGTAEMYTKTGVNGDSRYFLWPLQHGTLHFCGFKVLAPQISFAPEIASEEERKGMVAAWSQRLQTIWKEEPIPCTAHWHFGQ
The assay is described as follows: Displacement of (S)-N4-(2-(4-(4-(4-methyl-3-(4-(pyridin-3-yl)pyrimidin-2-ylamino)phenylcarbamoyl)benzyl)piperazin-1-yl)ethyl)-N1-(15-oxo-19-((3aS,4S,6aR)-2-oxohexahydro-1H-thieno[3,4-d]imidazol-4-yl)-4,7,10-trioxa-14-azanonadecyl)-2-(4-(3-(trifluoromethyl)-3H-diazirin-3-yl)benzamido)succinamide from NQO2 in human K562 cell lysate after 1 hr by capture compound based LC/MS analysis. Format: cell-free. The method in brief: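 K562 lysate (400 μg, precleared) was preincubated with competitor (final 100 μM) for 30 min at 4 °C. Capture compound (final 5 μM) was added for 1 h at 4 °C, then UV-crosslinked 10 min. Proteins were pulled down on streptavidin beads and trypsin-digested on-bead for 16 h at 37 °C, then analysed by nanoLC-Orbitrap MS/MS. Spectral counts in capture versus competition were compared, with duplicate experiments.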

Assay [2] concerns the target T1, Ribosyldihydronicotinamide dehydrogenase [quinone] (Homo sapiens). The assay is described as follows: Displacement of (S)-N4-(2-(4-(4-(4-methyl-3-(4-(pyridin-3-yl)pyrimidin-2-ylamino)phenylcarbamoyl)benzyl)piperazin-1-yl)ethyl)-N1-(15-oxo-19-((3aS,4S,6aR)-2-oxohexahydro-1H-thieno[3,4-d]imidazol-4-yl)-4,7,10-trioxa-14-azanonadecyl)-2-(4-(3-(trifluoromethyl)-3H-diazirin-3-yl)benzamido)succinamide from NQO2 in human HepG2 cell lysate at 100 uM after 1 hr by Western blot analysis. The class given is cell-free. The method in brief: (§1)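 Lysate (400 μg, precleared with streptavidin beads 30 min at 4 °C) in capture buffer was preincubated with competitor (final 100 μM) for 30 min at 4 °C. […] Streptavidin beads were added for 1 h at 4 °C, followed by anti-NQO2 (1:500) Western blot.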

Assay [3] has the same target. Briefly: Displacement of (S)-N4-(2-(4-(4-(4-methyl-3-(4-(pyridin-3-yl)pyrimidin-2-ylamino)phenylcarbamoyl)benzyl)piperazin-1-yl)ethyl)-N1-(15-oxo-19-((3aS,4S,6aR)-2-oxohexahydro-1H-thieno[3,4-d]imidazol-4-yl)-4,7,10-trioxa-14-azanonadecyl)-2-(4-(3-(trifluoromethyl)-3H-diazirin-3-yl)benzamido)succinamide from NQO2 in human K562 cell lysate at 100 uM after 1 hr by Western blot analysis. The class given is cell-free. The method in brief:
as §1

Assay [4] shares this target. The assay is described as follows: Displacement of (S)-N4-(4-(3-(2-((4-carbamimidoylphenylamino)methyl)-1-methyl-N-(pyridin-2-yl)-1H-benzo[d]imidazole-5-carboxamido)propanamido)butyl)-N1-(15-oxo-19-((3aS,4S,6aR)-2-oxohexahydro-1H-thieno[3,4-d]imidazol-4-yl)-4,7,10-trioxa-14-azanonadecyl)-2-(4-(3-(trifluoromethyl)-3H-diazirin-3-yl)benzamido)succinamide from human recombinant NQO2 after 1 hr by silver staining-based SDS PAGE analysis. The method in brief: (§2)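 Human recombinant NQO2 (1 μg) was preincubated 30 min at 4 °C with competitor, then capture compound was added at 5 μM final (competitors 100 μM final) and equilibrated 1 h at 4 °C. Samples were UV-irradiated 10 min, pulled down on streptavidin beads and resolved by silver-stained SDS-PAGE.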

The target is the same in assay [5]. Briefly: Displacement of (S)-N4-(2-(4-(4-(4-methyl-3-(4-(pyridin-3-yl)pyrimidin-2-ylamino)phenylcarbamoyl)benzyl)piperazin-1-yl)ethyl)-N1-(15-oxo-19-((3aS,4S,6aR)-2-oxohexahydro-1H-thieno[3,4-d]imidazol-4-yl)-4,7,10-trioxa-14-azanonadecyl)-2-(4-(3-(trifluoromethyl)-3H-diazirin-3-yl)benzamido)succinamide from human recombinant NQO2 after 1 hr by silver staining-based SDS PAGE analysis. The method in brief:
as §2

For assay [6], the target named is T2, Leucine-rich repeat-containing protein 59 (Homo sapiens) (UniProt Q96AG4).
T2 sequence (whole entry): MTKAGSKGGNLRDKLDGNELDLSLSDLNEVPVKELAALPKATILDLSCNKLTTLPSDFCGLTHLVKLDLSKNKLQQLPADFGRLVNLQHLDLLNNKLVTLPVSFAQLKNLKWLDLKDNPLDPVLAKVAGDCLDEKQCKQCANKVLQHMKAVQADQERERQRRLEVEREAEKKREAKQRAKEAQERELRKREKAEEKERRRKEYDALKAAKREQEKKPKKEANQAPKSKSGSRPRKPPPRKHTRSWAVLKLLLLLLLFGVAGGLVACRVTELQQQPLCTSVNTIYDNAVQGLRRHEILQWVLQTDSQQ
The assay is described as follows: Displacement of 2-((R)-1-cyclohexyl-2-oxo-2-((S)-2-(4-(N-((S)-6,9,25-trioxo-29-((3aS,4S,6aR)-2-oxohexahydro-1H-thieno[3,4-d]imidazol-4-yl)-8-(4-(3-(trifluoromethyl)-3H-diazirin-3-yl)benzamido)-14,17,20-trioxa-5,10,24-triazanonacosyl)carbamimidoyl)benzylcarbamoyl)azetidin-1-yl)ethylamino)acetic acid from LRC59 in human HepG2 cell lysate after 1 hr by capture compound based LC/MS analysis. The class given is cell-free. The method in brief:
(§3)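 Capture compound MS: 400 μg HepG2 or K562 lysate in capture buffer, precleared with streptavidin beads 30 min at 4 °C. Competition controls preincubated 30 min at 4 °C with free drug (10 μL of 1 mM). Capture compound (10 μL of 50 μM) equilibrated 1 h at 4 °C, UV-irradiated 10 min, streptavidin bead pulldown, on-bead trypsin digestion, nanoLC-MS/MS. Spectral counts compared capture vs competition (t test). HepG2 in quadruplicate, K562 in duplicate.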

For assay [7], the target named is Vacuolar protein sorting-associated protein 35 (Homo sapiens) (UniProt Q96QK1). Briefly: Displacement of 2-((R)-1-cyclohexyl-2-oxo-2-((S)-2-(4-(N-((S)-6,9,25-trioxo-29-((3aS,4S,6aR)-2-oxohexahydro-1H-thieno[3,4-d]imidazol-4-yl)-8-(4-(3-(trifluoromethyl)-3H-diazirin-3-yl)benzamido)-14,17,20-trioxa-5,10,24-triazanonacosyl)carbamimidoyl)benzylcarbamoyl)azetidin-1-yl)ethylamino)acetic acid from VPS35 in human HepG2 cell lysate after 1 hr by capture compound based LC/MS analysis. The class given is cell-free. The method in brief: as §3

Assay [8] concerns the target T3, Ribosyldihydronicotinamide dehydrogenase [quinone] (Homo sapiens, UniProt P16083).
T3 sequence (P16083 whole entry): T1 sequence (whole entry)
Briefly: Displacement of (S)-N4-(4-(3-(2-((4-carbamimidoylphenylamino)methyl)-1-methyl-N-(pyridin-2-yl)-1H-benzo[d]imidazole-5-carboxamido)propanamido)butyl)-N1-(15-oxo-19-((3aS,4S,6aR)-2-oxohexahydro-1H-thieno[3,4-d]imidazol-4-yl)-4,7,10-trioxa-14-azanonadecyl)-2-(4-(3-(trifluoromethyl)-3H-diazirin-3-yl)benzamido)succinamide from human recombinant NQO2 after 1 hr by densitometric analysis.

The target of assay [9] is T3, Ribosyldihydronicotinamide dehydrogenase [quinone]. The assay is described as follows: Inhibition of human recombinant NQO2-mediated mitomycin C metabolism using NADH as cosubstrate incubated for 5 mins prior to NADH addition measured after 30 mins by spectrophotometric analysis. The method in brief: (§4)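 NQO2 (0.5 μM) with mitomycin C (50 μM) and four inhibitor concentrations in 100 mM potassium phosphate pH 5.8, 5 min at room temperature. Increasing NADH was then added and A340 followed for 30 min at rt. Ki from Lineweaver–Burk, IC50 from competitive Michaelis–Menten kinetics. Two experiments, duplicate points each.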

Assay [10] shares this target. The assay is described as follows: Competitive inhibition of human recombinant NQO2-mediated mitomycin C metabolism using NADH as cosubstrate incubated for 5 mins prior to NADH addition measured after 30 mins by Michaelis-Menten plot analysis. The method in brief:
as §4

With `Cc1ccc(NC(=O)c2ccc(CN3CCN(C)CC3)cc2)cc1Nc1nccc(-c2cccnc2)n1`, the result in [1], in assay [2], in assay [3], in assay [4] and in assay [5] was Active.
Consider `N=C(N)c1ccc(CNC(=O)[C@@H]2CCN2C(=O)[C@H](NCC(=O)O)C2CCCCC2)cc1`, for which the outcome in [6] and in assay [7] was Active.
Turning to `[H]/N=C(/N)c1ccc(NCc2nc3cc(C(=O)N(CCC(=O)O)c4ccccn4)ccc3n2C)cc1` [DABIGATRAN], the IC50 (in general, the concentration that gives 50% inhibition) was 11 µM in assay [8] and greater than 10 µM in assay [10]. Moreover, the Ki (usually a measure of affinity in units of concentration, obtained from inhibition or displacement) in assay [9] worked out at 70 µM.
